Screens: PubChem, several laboratories
The list is not random: actives were taken first. Their share in the collection is about 3%.
DNA FID counter: displaces DNA intercalator in HCV helicase counter-screen. DNA fluorescent intercalator displacement, fluorescence. inhibition, % at 7.9 µM. 290,000 compounds, 0.17% hits. AID 1845; in the data active = inhibition above about 37%;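 note: 0% = vehicle and 100% = reference compound; higher means more ethidium bromide displaced from hairpin DNA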
TMEM16A inh: blocks the mouse calcium-activated chloride channel TMEM16A | Q8BHY3 | HEK293 TMEM16A/YFP iodide influx fluorescence, ionomycin | normalized B-score (activity score, 25-100; higher = stronger inhibition) at 10 µM | 310,000 compounds, 1.2% hits;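 active = ratio plate-corrected score three or more library SD toward inhibition, starting fluorescence score within five deviations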;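 note: score derived from kinetic fluorescence span divided by baseline fluorescence per well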
TMEM16A act: activates or potentiates the mouse TMEM16A chloride channel. B-score at 10 µM. 340,000 compounds, 0.3% hits. HEK293 TMEM16A/YFP-H148Q/I152L, iodide quench fluorescence; active compounds read low. Q8BHY3;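 active = fluorescence-ratio B-score plate-corrected deviation score at least 3 library SD below zero, with starting fluorescence score within 5 deviations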;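 note: channel opened by trigger with iodide after compound preincubation; score built on the fluorescence ratio of max minus min over baseline; more negative score means more quench and so TMEM16A activation or potentiation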
SR-BI DiI inh: mouse SR-BI HDL lipid transfer inhibition; Q61009; ldlA[mSR-BI] CHO cells, DiI-HDL uptake fluorescence, 3 h; inhibition, % at 12.5 µM; 320,000 compounds, 0.96% hits; AID 488896;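 active = mean replicate inhibition of at least 70% and a set share of replicates each scoring 70 or more; inconclusive = meets just one of the two criteria; inactive = fails both criteria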;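 note: 0% = median of neutral control wells and 100% = median of positive control wells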
Kir21 block: blocks the mouse Kir2.1 inward-rectifier potassium channel; B-score at 10 µM; HEK293-Kir2.1, FluxOR thallium flux fluorescence; active compounds read low; 310,000 compounds, 0.85% hits; P35561;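 active = fluorescence ratio B-score at or below minus 3 SD of library scores, with starting-brightness B-score within 2 SD, cut at about -4.2 in these data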;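 note: channel flux triggered by added potassium and thallium sulfate stimulus; B-score of peak minus minimum fluorescence over baseline after thallium stimulus; more negative B-score means stronger Kir2.1 block with less thallium influx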
Target sequence (P35561 whole entry, looked up): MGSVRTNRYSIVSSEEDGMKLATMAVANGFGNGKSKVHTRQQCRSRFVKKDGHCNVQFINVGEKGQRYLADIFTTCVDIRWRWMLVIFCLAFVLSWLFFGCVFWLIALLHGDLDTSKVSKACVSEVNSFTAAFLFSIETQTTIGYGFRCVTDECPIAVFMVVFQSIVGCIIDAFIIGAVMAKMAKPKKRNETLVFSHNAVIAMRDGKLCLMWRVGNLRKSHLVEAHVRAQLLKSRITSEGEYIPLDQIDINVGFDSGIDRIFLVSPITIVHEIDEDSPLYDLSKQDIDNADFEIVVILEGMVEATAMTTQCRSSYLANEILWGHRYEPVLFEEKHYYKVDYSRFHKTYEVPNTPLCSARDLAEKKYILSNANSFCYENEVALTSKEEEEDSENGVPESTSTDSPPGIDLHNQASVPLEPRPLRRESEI
SR-BI DiI-HDL act: enhances SR-BI lipid uptake from DiI-HDL | CHO ldlA[mSR-BI] cells, DiI-HDL uptake fluorescence, 3 h; 100 = double the neutral-control signal | activation, % at 12.5 µM | 320,000 compounds, 0.096% hits;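 active = mean replicate activation of at least 60% and every replicate at or above 60%; inconclusive = mean or all-replicate condition met, but not both; inactive = mean below 60% and not all replicates reaching 60%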;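 note: 0% = median plate neutral-control signal and 100% = twice that signal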
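Test system: SR-BI-overexpressing, LDLR-lacking CHO cells. Measured by: DiI fluorescence, bottom read. Medium: Ham's F12 with 0.5% BSA, HEPES 25 mM, pH 7.4. Timing: 3 h uptake period with compound, 37 °C.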
DiI quencher: DiI fluorescence quenching in cell-free counter-screen; AID 540326; AC50, µM (series often up to 35 µM), for the others: top-dose activity change, negative = quenching; 470 compounds, 20% hits; shares compounds with SR-BI DiI inh; cell-free DiI-HDL fluorescence quenching, 30 min;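 active = quenching, a falling signal, with AC50 below a set limit tied to the top valid dose, actives reach about 32 µM in these data; inconclusive = no clear call, values can overlap the other calls; inactive = rising signal, and the rest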
* = called active by the depositor; i = inactive; ? = inconclusive; / = no result shown.

SMILES	DNA FID counter	TMEM16A inh	TMEM16A act	SR-BI DiI inh	Kir21 block	SR-BI DiI-HDL act	DiI quencher
COc1ccccc1NC(=O)CN1CCN(CC(=O)Nc2ccc(C)c(F)c2)CC1	-14	i	i	104*	-0.71	-104	-4%
O=C(c1ccc2ccccc2n1)N1CCN(S(=O)(=O)c2ccccc2)CC1	/	/	i	-10	/	10	/
CC(C)C[C@H]1CN=C(Nc2ccccc2)N1CC1CCC1	-4	i	i	-5	-0.14	5	/
O=C(c1ccc(S(=O)(=O)NCc2ccco2)cc1)N1CCN(Cc2ccccc2F)CC1	/	/	i	68	/	-68	-5%
O=C(Nc1ccccc1)c1ccc2c(c1)CCN2S(=O)(=O)c1ccccc1	-14	i	i	76*	1.3	-76	-1%
Cc1nn(Cc2ccccc2)c(C)c1NC(=O)c1cc2nc(-c3ccco3)cc(C(F)(F)F)n2n1	-35	i	i	83*	-3.9	-83	-7%
Cc1cccc(NC(=O)C2CCN(C(=O)c3ccc(F)cc3)CC2)n1	/	i	i	-4	-1.8	4	/
CCNS(=O)(=O)c1ccc(NC(=O)Nc2ccccc2OC)cc1	1	i	i	/	0.01	/	/
CCOc1ccc(NC(=O)CN(C)C(=O)C(C)Oc2ccc(Cl)cc2)cc1OCC (stereo unspecified)	/	/	i	45	/	-45	/
CC1CN(S(=O)(=O)c2cccc(C(=O)NCC3COc4ccccc4O3)c2)CC(C)O1 (stereo unspecified)	/	/	i	12	/	/	/
COc1ccc(-n2nnnc2SC(C)C(=O)NC2CCCC2)cc1 (stereo unspecified)	/	/	i	-21	/	21	/
NC(=O)c1cc[n+](Cc2ccccc2Cl)cc1	0	i	i	-20	0.82	20	/
O=C(Cc1ccccc1)NNC(=O)C1CC=CCC1 (stereo unspecified)	-7	i	i	/	-0.94	/	/
CCCCNC(=S)NNC(=O)C1=NN(c2cc(C)ccc2C)C(=O)CC1	-18	i	i	4	0.97	-4	/
O=C(O)/C=C/C(=O)c1ccc2c(c1)CCc1ccccc1-2	/	i	i	-32	-3	32	/
COC(=O)c1c(C)[nH]c(C(=O)C(C)OC(=O)c2c(C)noc2C)c1C (stereo unspecified)	/	/	i	9	/	-9	/
Cc1cc(SC(C)C(=O)Nc2ncc(Cl)cc2Cl)nc2ccccc12 (stereo unspecified)	-1	i	i	72*	0.49	-72	-1%
CS(=O)(=O)N1CCc2cc(C(=O)Nc3cccc([N+](=O)[O-])c3)ccc21	13	i	i	68	-0.04	-68	-13%
CC(C)(C)C1C=C(Sc2ccccc2)C(=O)O1 (stereo unspecified)	-3	i	i	2	1.9	-2	/
CC(C(=O)Nc1ccc(Cl)cc1)N1C(=O)NC2(CCCC2)C1=O (stereo unspecified)	-2	i	i	-13	-0.39	13	/
CC(NC(=O)COc1ccc(S(=O)(=O)N2CCCC2)cc1)c1ccccc1 (stereo unspecified)	-21	i	i	/	-0.9	/	/
CCC(C)NC(=O)Cn1cc(S(=O)(=O)N2CCN(c3ccccc3F)CC2)c2ccccc2c1=O (stereo unspecified)	2	i	i	87*	-0.52	-87	4%
COc1cc2c(C#CCCCO)c(-c3ccsc3)oc(=O)c2cc1OC	/	/	i	?	/	-73	-3%
Cc1nn(Cc2c(Cl)cccc2Cl)c(C)c1NC(=O)CCCn1nc([N+](=O)[O-])c(Cl)c1C	-5	i	i	80*	-0.54	-80	-7%
CCOC(=O)c1c(-c2ccccc2)csc1NC(=O)CSc1nc(C)cc(C)n1	-4	i	i	-24	0.33	24	/
SMILES	DNA FID counter	TMEM16A inh	TMEM16A act	SR-BI DiI inh	Kir21 block	SR-BI DiI-HDL act	DiI quencher
O=C(c1cccc(S(=O)(=O)Nc2ccccc2Cl)c1)N1CCCCCC1	/	i	i	0	0.54	0	/
Cc1cc([N+](=O)[O-])ccc1NC(=O)c1cc2ccccc2o1	-2	i	i	9	0.16	-9	/
N#Cc1ccc(C(=O)N2CCC3CC2c2cc(-c4ccc(F)cc4)ccc23)cc1 (stereo unspecified)	/	/	/	36	/	-36	-3%
CCOc1ccc(NC(=O)CN2CCN(CC(=O)Nc3cc(OC)cc(OC)c3)CC2)cc1	-5	i	i	81*	/	-81	-1%
O=C(N/N=C/c1ccc2nccnc2c1)c1ccc(Br)cc1	0	i	i	/	1.2	/	/
COc1ccc(S(=O)(=O)N(CC(=O)N2CCN(C)CC2)c2ccc(C)cc2)cc1Br	16	/	i	-8	-1.3	8	/
COc1cccc(-c2nnc(SC(C(=O)c3c[nH]c4ccccc34)c3ccccc3)n2C)c1 (stereo unspecified)	-9	i	i	75*	1.4	-75	1%
C=CCOC(=O)c1[nH]c2c(c1C)C(=O)CC(c1cc(OC)c(OC)c(OC)c1)C2 (stereo unspecified)	-13	i	i	72*	0.35	-72	-1%
Cc1c(C(=O)OCCOC(C)C)[nH]c2c1C(=O)CC(c1ccco1)C2 (stereo unspecified)	-12	i	i	89*	1.9	-89	-1%
CC(C)C(=O)Nc1nc(-c2ccc3c(c2)CCN3C(=O)C2CC2)cs1	-33	i	i	89*	0.5	-89	-8%
COC(=O)[C@@H]1C[C@@]2(Br)c3ccccc3N(S(=O)(=O)c3ccccc3)[C@H]2N1C(=O)OC	/	i	i	-19	-0.79	19	/
O=C(CCC1CCCCC1)NCCN1C2=NC[C@H](Cc3ccc(O)cc3)N2C[C@H]1Cc1ccc(O)cc1	16	i	i	-18	1.7	18	/
CC(C)C(C(=O)OCC(=O)c1ccc2c(c1)NC(=O)CO2)N1C(=O)c2ccccc2C1=O (stereo unspecified)	-5	i	i	23	-0.74	-23	-1%
Cc1cccc2c(=O)cc(C(F)(F)F)[nH]c12	-1	i	i	2	0.07	-2	/
